Experimental data: ChEMBL document CHEMBL1781932 (J Med Chem, 2011)
≈ marks a conversion by molar mass, not a printed value.

Assays:
Assay type in all cases: functional
Staphylococcus aureus [1] = test: Antimicrobial activity against methicillin-, tetracycline-resistant Staphylococcus aureus isolate 161 harboring tetM gene by CLSI dilution method
Enterococcus faecalis [2] = test: Antimicrobial activity against tetracycline-susceptible Enterococcus faecalis isolate 103 by CLSI dilution method
How it was run: (§1)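 Broth microdilution per CLSI in fresh cation-adjusted Mueller Hinton broth, kept at 4 °C before testing, with defibrinated horse blood added as appropriate. Strains were from ATCC. MIC in µg/mL. Runs were accepted when comparator antibiotics against ATCC quality-control strains fell within recommended ranges.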

Enterococcus faecalis [3] = test: Antimicrobial activity against tetracycline-resistant Enterococcus faecalis isolate 159 harboring […] gene by CLSI dilution method
Streptococcus pneumoniae [4] = test: Antimicrobial activity against tetracycline-susceptible Streptococcus pneumoniae isolate 106 by CLSI dilution method; how it was run: as §1
Streptococcus pneumoniae [5] = test: Antimicrobial activity against tetracycline-resistant Streptococcus pneumoniae isolate 160 harboring tetM gene by CLSI dilution method
Escherichia coli [6] = test: Antimicrobial activity against tetracycline-susceptible Escherichia coli isolate 107 by CLSI dilution method; how it was run: as §1
Escherichia coli [7] = test: Antimicrobial activity against tetracycline-resistant Escherichia coli isolate 155 harboring tetA gene by CLSI dilution method
Acinetobacter baumannii = test: Antimicrobial activity against tetracycline-susceptible Acinetobacter baumannii isolate 110 by CLSI dilution method; how it was run: as §1
Pseudomonas aeruginosa = test: Antimicrobial activity against tetracycline-susceptible Pseudomonas aeruginosa isolate 111 by CLSI dilution method; how it was run: as §1
Enterobacter cloacae = test: Antimicrobial activity against tetracycline-susceptible Enterobacter cloacae isolate 108 by CLSI dilution method; how it was run: as §1
Klebsiella pneumoniae [8] = test: Antimicrobial activity against tetracycline-susceptible Klebsiella pneumoniae isolate 109 by CLSI dilution method; how it was run: as §1
Klebsiella pneumoniae [9] = test: Antimicrobial activity against tetracycline-resistant Klebsiella pneumoniae isolate 153 harboring tetA gene by CLSI dilution method
Staphylococcus aureus [10] = test: Antimicrobial activity against tetracycline-susceptible Staphylococcus aureus isolate 101 by CLSI dilution method
Staphylococcus aureus [11] = test: Antimicrobial activity against tetracycline-resistant Staphylococcus aureus isolate 158 harboring tetK gene by CLSI dilution method

Row | Structure (SMILES) | MIC (Staphylococcus aureus [1]) [µg/mL] | MIC (Enterococcus faecalis [2]) [µg/mL] | MIC (Enterococcus faecalis [3]) [µg/mL] | MIC (Streptococcus pneumoniae [4]) [µg/mL] | MIC (Streptococcus pneumoniae [5]) [µg/mL] | MIC (Escherichia coli [6]) [µg/mL] | MIC (Escherichia coli [7]) [µg/mL] | MIC (Acinetobacter baumannii) [µg/mL] | MIC (Pseudomonas aeruginosa) [µg/mL] | MIC (Enterobacter cloacae) [µg/mL] | MIC (Klebsiella pneumoniae [8]) [µg/mL] | MIC (Klebsiella pneumoniae [9]) [µg/mL] | MIC (Staphylococcus aureus [10]) [µg/mL] | MIC (Staphylococcus aureus [11]) [µg/mL]
1 | COc1cccc2c(O)c3c(cc12)C[C@H]1C[C@H]2[C@H](N(C)C)C(O)=C(C(N)=O)C(=O)[C@@]2(O)C(O)=C1C3=O | 0.5 (≈ 1.01 µM) | 0.5 (≈ 1.01 µM) | 1 (≈ 2.02 µM) | 2 (≈ 4.04 µM) | 4 (≈ 8.09 µM) | > 32 | > 32 | 32 (≈ 64.7 µM) | > 32 | > 32 | > 32 | > 32 |  | 
2 | CN(C)[C@@H]1C(O)=C(C(N)=O)C(=O)[C@@]2(O)C(O)=C3C(=O)c4c(c(Cl)c5ccc(CN6CCC6)cc5c4O)C[C@H]3C[C@@H]12 | 2 (≈ 3.52 µM) | 0.25 (≈ 0.44 µM) | 2 (≈ 3.52 µM) |  | 0.5 (≈ 0.88 µM) | 2 (≈ 3.52 µM) | 16 (≈ 28.2 µM) | 2 (≈ 3.52 µM) | > 32 | 8 (≈ 14.1 µM) | 4 (≈ 7.04 µM) | 8 (≈ 14.1 µM) | 1 (≈ 1.76 µM) | 1 (≈ 1.76 µM)
3 | CCCOc1c2c(c(O)c3cc(CN4CCC4)ccc13)C(=O)C1=C(O)[C@]3(O)C(=O)C(C(N)=O)=C(O)[C@@H](N(C)C)[C@@H]3C[C@@H]1C2 | 2 (≈ 3.38 µM) | 0.25 (≈ 0.423 µM) | 2 (≈ 3.38 µM) | 0.0156 (≈ 0.0264 µM) | 0.0625 (≈ 0.106 µM) | 2 (≈ 3.38 µM) | 16 (≈ 27 µM) | 1 (≈ 1.69 µM) | 32 (≈ 54.1 µM) | 16 (≈ 27 µM) | 8 (≈ 13.5 µM) | 32 (≈ 54.1 µM) | 0.125 (≈ 0.211 µM) | 0.25 (≈ 0.423 µM)
4 | CC(C)Oc1c2c(c(O)c3cc(CN4CCC4)ccc13)C(=O)C1=C(O)[C@]3(O)C(=O)C(C(N)=O)=C(O)[C@@H](N(C)C)[C@@H]3C[C@@H]1C2 | 4 (≈ 6.76 µM) | 0.5 (≈ 0.845 µM) | 4 (≈ 6.76 µM) | 0.0313 (≈ 0.0529 µM) | 0.0625 (≈ 0.106 µM) | 4 (≈ 6.76 µM) | 16 (≈ 27 µM) | 2 (≈ 3.38 µM) | > 32 | 16 (≈ 27 µM) | 16 (≈ 27 µM) | 32 (≈ 54.1 µM) | 0.125 (≈ 0.211 µM) | 0.25 (≈ 0.423 µM)
5 | COCCOc1c2c(c(O)c3cc(CN4CCC4)ccc13)C(=O)C1=C(O)[C@]3(O)C(=O)C(C(N)=O)=C(O)[C@@H](N(C)C)[C@@H]3C[C@@H]1C2 | 2 (≈ 3.29 µM) | 0.5 (≈ 0.823 µM) | 2 (≈ 3.29 µM) | 0.0313 (≈ 0.0515 µM) | 0.25 (≈ 0.411 µM) | 2 (≈ 3.29 µM) | 32 (≈ 52.7 µM) | 4 (≈ 6.58 µM) | > 32 | 8 (≈ 13.2 µM) | 8 (≈ 13.2 µM) | > 32 | 0.25 (≈ 0.411 µM) | 0.5 (≈ 0.823 µM)
6 | CN(C)c1c2c(c(O)c3cc(CN4CCC4)ccc13)C(=O)C1=C(O)[C@]3(O)C(=O)C(C(N)=O)=C(O)[C@@H](N(C)C)[C@@H]3C[C@@H]1C2 | 2 (≈ 3.47 µM) | 0.125 (≈ 0.217 µM) | 2 (≈ 3.47 µM) | < 0.0156 | 0.125 (≈ 0.217 µM) | 2 (≈ 3.47 µM) |  | 1 (≈ 1.73 µM) | 32 (≈ 55.5 µM) | 8 (≈ 13.9 µM) | 4 (≈ 6.94 µM) | 16 (≈ 27.7 µM) | 1 (≈ 1.73 µM) | 0.0625 (≈ 0.108 µM)
7 | CN(C)[C@@H]1C(O)=C(C(N)=O)C(=O)[C@@]2(O)C(O)=C3C(=O)c4c(cc5ccc(-c6cccnc6)cc5c4O)C[C@H]3C[C@@H]12 | 1 (≈ 1.85 µM) | 0.5 (≈ 0.923 µM) | 0.25 (≈ 0.462 µM) | > 32 | > 32 | > 32 | > 32 | > 32 | > 32 | > 32 | > 32 | > 32 | 1 (≈ 1.85 µM) | 
8 | CNCc1ccc2cc3c(c(O)c2c1)C(=O)C1=C(O)[C@]2(O)C(=O)C(C(N)=O)=C(O)[C@@H](N(C)C)[C@@H]2C[C@@H]1C3 | 4 (≈ 7.88 µM) | 0.5 (≈ 0.985 µM) | 4 (≈ 7.88 µM) | 0.0625 (≈ 0.123 µM) | 1 (≈ 1.97 µM) | 1 (≈ 1.97 µM) | 16 (≈ 31.5 µM) | 4 (≈ 7.88 µM) | 16 (≈ 31.5 µM) | 2 (≈ 3.94 µM) | 4 (≈ 7.88 µM) | 8 (≈ 15.8 µM) | 0.5 (≈ 0.985 µM) | 1 (≈ 1.97 µM)
9 | CN(C)Cc1ccc2cc3c(c(O)c2c1)C(=O)C1=C(O)[C@]2(O)C(=O)C(C(N)=O)=C(O)[C@@H](N(C)C)[C@@H]2C[C@@H]1C3 | 1 (≈ 1.92 µM) | 0.25 (≈ 0.479 µM) | 1 (≈ 1.92 µM) | 0.0313 (≈ 0.06 µM) | 0.125 (≈ 0.24 µM) | 1 (≈ 1.92 µM) | 4 (≈ 7.67 µM) | 2 (≈ 3.83 µM) | > 32 | 2 (≈ 3.83 µM) | 2 (≈ 3.83 µM) | 4 (≈ 7.67 µM) | 0.25 (≈ 0.479 µM) | 0.25 (≈ 0.479 µM)
10 | CCN(C)Cc1ccc2cc3c(c(O)c2c1)C(=O)C1=C(O)[C@]2(O)C(=O)C(C(N)=O)=C(O)[C@@H](N(C)C)[C@@H]2C[C@@H]1C3 | 2 (≈ 3.73 µM) | 0.5 (≈ 0.934 µM) | 4 (≈ 7.47 µM) | 0.125 (≈ 0.233 µM) | 0.25 (≈ 0.467 µM) | 2 (≈ 3.73 µM) | 16 (≈ 29.9 µM) | 2 (≈ 3.73 µM) | > 32 | 4 (≈ 7.47 µM) | 8 (≈ 14.9 µM) | 32 (≈ 59.7 µM) | 0.25 (≈ 0.467 µM) | 0.5 (≈ 0.934 µM)
